Experimental data published in ChEMBL document CHEMBL1157639, “Identification of inhibitors of drug-resistant Candida albicans strains from a library of bicyclic peptidomimetic compounds” (2010).

Experiments:
[1] = biological target: Secreted aspartic protease 2 (Candida albicans) (UniProt P0CS83); assay: Inhibition of Candida albicans SAP2 at 20 uM by spectrophotometry relative to pepstatin A
In short: (§1)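 Sample was mixed with 1% (w/v) BSA substrate in 50 mM sodium citrate, pH 3.2, plus SAP2 protease (1 μg/mL stock solution) and incubated 30 min at 37 °C. The reaction was stopped with 10% TCA, kept 30 min on ice, and centrifuged; supernatant A280 was read. Percent inhibition was taken from ΔOD, with control proteinase minus proteinase plus pepstatin A set as 100%.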

[2] = biological target: Secreted aspartic protease 2 (Candida albicans) (UniProt P0CS83); assay: Inhibition of Candida albicans SAP2 at 10 uM by spectrophotometry relative to pepstatin A; in short: as §1
[3] = biological target: Secreted aspartic protease 2 (Candida albicans) (UniProt P0CS83); assay: Inhibition of Candida albicans SAP2 at 10 uM by spectrophotometry; in short: as §1

Sequence of Secreted aspartic protease 2 (Candida albicans) (P0CS83 57-398 limits assumed): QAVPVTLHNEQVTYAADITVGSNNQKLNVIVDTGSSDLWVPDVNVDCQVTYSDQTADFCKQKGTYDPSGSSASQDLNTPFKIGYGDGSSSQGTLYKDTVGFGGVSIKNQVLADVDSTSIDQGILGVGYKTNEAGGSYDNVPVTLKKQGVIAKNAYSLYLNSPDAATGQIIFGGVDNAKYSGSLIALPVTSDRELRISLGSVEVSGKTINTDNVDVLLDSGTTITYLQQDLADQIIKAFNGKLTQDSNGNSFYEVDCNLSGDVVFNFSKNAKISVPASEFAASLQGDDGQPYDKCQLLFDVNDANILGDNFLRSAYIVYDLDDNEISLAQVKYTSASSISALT

SMILES | inhibition [1] [%] | inhibition [2] [%] | inhibition [3] [%]
O=C([C@H]1O[C@H]2CN(Cc3ccccc3)C(=O)[C@@H]1O2)N1CCCCC1 | 50 |  | 
CC(NC(=O)[C@@H]1O[C@H]2CN(Cc3ccccc3)C(=O)[C@@H]1O2)c1ccccc1 (some centres undefined) |  | 87 | 22
CCCCCNC(=O)[C@@H]1O[C@H]2CN(Cc3ccccc3)C(=O)[C@@H]1O2 |  | 87 | 22
CCOC(=O)N1CCN(C(=O)[C@@H]2O[C@@]3(c4ccccc4)CN(C(c4ccccc4)c4ccccc4)C(=O)[C@@H]2O3)CC1 |  | 19 | 5
O=C([C@@H]1O[C@@]2(c3ccccc3)CN(C(c3ccccc3)c3ccccc3)C(=O)[C@@H]1O2)N1CCOCC1 |  | 19 | 5
O=C([C@@H]1O[C@@]2(c3ccccc3)CN(C(c3ccccc3)c3ccccc3)C(=O)[C@@H]1O2)N1CCN(CCO)CC1 |  | 19 | 5
CC(C)C[C@H](CO)NC(=O)[C@H]1O[C@@H]2CN(Cc3ccccc3)C(=O)[C@@H]1O2 | 60 |  | 
CCOC(=O)C1CCN(C(=O)[C@@H]2O[C@@]3(c4ccccc4)CN(C(c4ccccc4)c4ccccc4)C(=O)[C@@H]2O3)CC1 |  | 19 | 5
O=C(NC1CC1)[C@@H]1O[C@H]2CN(Cc3ccccc3)C[C@@H]1O2 |  | 13 | 3
CCOC(=O)N1CCN(C(=O)[C@@H]2O[C@H]3CN(Cc4ccccc4)C(=O)[C@@H]2O3)CC1 | 74 | 19 | 10
O=C([C@@H]1O[C@@H]2O[C@H]1C(=O)N(Cc1ccccc1)[C@H]2Cc1ccccc1)N1CCOCC1 |  | 40 | 13
CCCCCCNC(=O)[C@@H]1O[C@@H]2O[C@H]1C(=O)N(Cc1ccccc1)[C@H]2Cc1ccccc1 |  | 42 | 8
CC(C)C[C@@H](CO)NC(=O)[C@@H]1O[C@@H]2O[C@H]1C(=O)N(Cc1ccccc1)[C@H]2Cc1ccccc1 |  | 87 | 17
O=C([C@@H]1O[C@@H]2O[C@H]1C(=O)N(Cc1ccccc1)[C@H]2Cc1ccccc1)N1CCN(CCO)CC1 |  | 40 | 13
CC(C)C[C@@H](CO)NC(=O)[C@H]1OC2CN(Cc3ccccc3)C(=O)C1O2 (single isomer, unassigned) | 33 |  | 
COC(=O)[C@H](CC(C)C)N1C[C@@]2(C)O[C@H](C(=O)N3CCN(Cc4ccccc4)CC3)[C@H](O2)C1=O |  | 57 | 28
O=C(NC1CC1)[C@@H]1O[C@@H]2O[C@H]1C(=O)N(Cc1ccccc1)[C@H]2Cc1ccccc1 |  | 87 | 29
O=C(N[C@@H](CO)Cc1ccccc1)[C@@H]1O[C@H]2CN(Cc3ccccc3)C(=O)[C@@H]1O2 | 29 |  | 
O=C([C@@H]1O[C@H]2CN(Cc3ccccc3)C[C@@H]1O2)N1CCCCC1 |  | 6 | 2
O=C(NCCO)[C@@H]1O[C@H]2CN(Cc3ccccc3)C(=O)[C@@H]1O2 | 71 |  | 
CCCNC(=O)[C@@H]1O[C@H]2CN(Cc3ccccc3)C[C@@H]1O2 |  | 13 | 3
CC(C)CNC(=O)[C@@H]1O[C@H]2CN(Cc3ccccc3)C(=O)[C@@H]1O2 |  | 18 | 4
CC(C)C[C@H](CO)NC(=O)[C@@H]1O[C@H]2CN(Cc3ccccc3)C(=O)[C@H]1O2 | 29 |  | 

SMILES | inhibition [1] [%] | inhibition [2] [%] | inhibition [3] [%]
O=C([C@@H]1O[C@@H]2O[C@H]1C(=O)N(Cc1ccccc1)[C@H]2Cc1ccccc1)N1CCSCC1 |  | 40 | 13
CCCCNC(=O)[C@@H]1O[C@@H]2O[C@H]1C(=O)N(Cc1ccccc1)[C@H]2Cc1ccccc1 |  | 42 | 8
CC(C)CCNC(=O)[C@@H]1O[C@@H]2O[C@H]1C(=O)N(Cc1ccccc1)[C@H]2Cc1ccccc1 |  | 87 | 29
CCCCNC(=O)[C@@H]1O[C@@]2(c3ccccc3)CN(C(c3ccccc3)c3ccccc3)C[C@@H]1O2 |  | 12 | 3
O=C(NCCCO)[C@@H]1O[C@H]2CN(Cc3ccccc3)C(=O)[C@@H]1O2 | 23 |  | 
CC(NC(=O)[C@@H]1O[C@@]2(c3ccccc3)CN(C(c3ccccc3)c3ccccc3)C(=O)[C@@H]1O2)c1ccccc1 (some centres undefined) |  | 0 | 0
O=C([C@@H]1O[C@H]2CN(Cc3ccccc3)C(=O)[C@@H]1O2)N1CCN(CCO)CC1 | 58 | 92 | 31
O=C(NC1CCCCC1)[C@@H]1O[C@@]2(c3ccccc3)CN(C(c3ccccc3)c3ccccc3)C(=O)[C@@H]1O2 |  | 0 | 0
O=C([C@@H]1O[C@H]2CN(Cc3ccccc3)C[C@@H]1O2)N1CCOCC1 |  | 6 | 2
NC(=O)C1O[C@H]2CN(Cc3ccccc3)C(=O)[C@@H]1O2 (single isomer, unassigned) |  | 18 | 4
CC(C)CCNC(=O)[C@@H]1O[C@H]2CN(Cc3ccccc3)C[C@@H]1O2 |  | 13 | 3
C#CCNC(=O)[C@@H]1O[C@@]2(c3ccccc3)CN(C(c3ccccc3)c3ccccc3)C[C@@H]1O2 |  | 12 | 3
O=C1[C@@H]2O[C@H](CN1Cc1ccccc1)O[C@H]2C(=O)N1CCC[C@@H]1CO | 34 |  | 
CN(CCN)C(=O)[C@@H]1O[C@@H]2O[C@H]1C(=O)N(Cc1ccccc1)[C@H]2Cc1ccccc1 |  | 87 | 17
C[C@@H](CO)NC(=O)[C@@H]1O[C@H]2CN(Cc3ccccc3)C(=O)[C@@H]1O2 | 35 |  | 
CCCCNC(=O)[C@@H]1O[C@H]2CN(Cc3ccccc3)C(=O)[C@@H]1O2 |  | 18 | 4
O=C(NCC(F)(F)F)[C@@H]1O[C@@H]2O[C@H]1C(=O)N(Cc1ccccc1)[C@H]2Cc1ccccc1 |  | 42 | 8
CCCCCNC(=O)[C@@H]1O[C@@]2(c3ccccc3)CN(C(c3ccccc3)c3ccccc3)C(=O)[C@@H]1O2 |  | 0 | 0
O=C(NCc1ccccc1)[C@@H]1O[C@H]2CN(Cc3ccccc3)C(=O)[C@@H]1O2 |  | 18 | 4
CC(NC(=O)[C@@H]1O[C@@H]2O[C@H]1C(=O)N(Cc1ccccc1)[C@H]2Cc1ccccc1)c1ccccc1 (some centres undefined) |  | 42 | 8
O=C([C@@H]1O[C@H]2CN(Cc3ccccc3)C(=O)[C@@H]1O2)N1CCOCC1 | 62 | 92 | 31
CN(CCN)C(=O)[C@@H]1O[C@H]2CN(Cc3ccccc3)C[C@@H]1O2 |  | 6 | 2
CNC(=O)[C@@H]1O[C@H]2CN(Cc3ccccc3)C(=O)[C@@H]1O2 |  | 18 | 4

SMILES | inhibition [1] [%] | inhibition [2] [%] | inhibition [3] [%]
CCOC(=O)N1CCN(C(=O)[C@@H]2O[C@@H]3O[C@H]2C(=O)N(Cc2ccccc2)[C@H]3Cc2ccccc2)CC1 |  | 87 | 17
O=C(NC1CCCCC1)[C@@H]1O[C@@H]2O[C@H]1C(=O)N(Cc1ccccc1)[C@H]2Cc1ccccc1 |  | 73 | 36
C#CCNC(=O)[C@@H]1O[C@H]2CN(Cc3ccccc3)C[C@@H]1O2 |  | 13 | 3
O=C(N[C@H](CO)Cc1ccccc1)[C@@H]1O[C@H]2CN(Cc3ccccc3)C(=O)[C@@H]1O2 | 30 |  | 
O=C([C@@H]1O[C@H]2CN(Cc3ccccc3)C[C@@H]1O2)N1CCSCC1 |  | 6 | 2
O=C(NCC(F)(F)F)[C@@H]1O[C@@]2(c3ccccc3)CN(C(c3ccccc3)c3ccccc3)C[C@@H]1O2 |  | 12 | 3
CCOC(=O)C1CCN(C(=O)[C@@H]2O[C@@H]3O[C@H]2C(=O)N(Cc2ccccc2)[C@H]3Cc2ccccc2)CC1 |  | 87 | 17
CCCNC(=O)[C@@H]1O[C@@H]2O[C@H]1C(=O)N(Cc1ccccc1)[C@H]2Cc1ccccc1 |  | 73 | 36
C#CCNC(=O)[C@@H]1O[C@@H]2O[C@H]1C(=O)N(Cc1ccccc1)[C@H]2Cc1ccccc1 |  | 42 | 8
O=C([C@@H]1O[C@@]2(c3ccccc3)CN(C(c3ccccc3)c3ccccc3)C[C@@H]1O2)N1CCCCC1 |  | 23 | 6
CC(C)C[C@@H](CO)N(Cc1ccccc1)C(=O)[C@@H]1O[C@H]2CN(Cc3ccccc3)C(=O)[C@@H]1O2 | 35 |  | 
O=C([C@@H]1O[C@H]2CN(Cc3ccccc3)C(=O)[C@@H]1O2)N1CCSCC1 | 58 |  | 
O=C1[C@@H]2O[C@H](CN1Cc1ccccc1)O[C@H]2C(=O)N1CCC[C@H]1CO | 48 |  | 
CCOC(=O)C1CCN(C(=O)[C@@H]2O[C@@]3(c4ccccc4)CN(C(c4ccccc4)c4ccccc4)C[C@@H]2O3)CC1 |  | 23 | 6
O=C([C@@H]1O[C@@]2(c3ccccc3)CN(C(c3ccccc3)c3ccccc3)C[C@@H]1O2)N1CCSCC1 |  | 23 | 6
O=C(N[C@@H](CO)c1ccccc1)[C@@H]1O[C@H]2CN(Cc3ccccc3)C(=O)[C@@H]1O2 | 31 |  | 
CNC(=O)[C@@H]1O[C@@H]2O[C@H]1C(=O)N(Cc1ccccc1)[C@H]2Cc1ccccc1 |  | 87 | 29
O=C(NCC(F)(F)F)[C@@H]1O[C@H]2CN(Cc3ccccc3)C(=O)[C@@H]1O2 |  | 87 | 22
O=C([C@@H]1O[C@@H]2O[C@H]1C(=O)N(Cc1ccccc1)[C@H]2Cc1ccccc1)N1CCCNCC1 |  | 87 | 17
CN(CCN)C(=O)[C@@H]1O[C@@]2(c3ccccc3)CN(C(c3ccccc3)c3ccccc3)C[C@@H]1O2 |  | 23 | 6
CCCNC(=O)[C@@H]1O[C@@]2(c3ccccc3)CN(C(c3ccccc3)c3ccccc3)C[C@@H]1O2 |  | 12 | 3
NCCNC(=O)[C@@H]1O[C@H]2CN(Cc3ccccc3)C(=O)[C@@H]1O2 | 63 |  | 
